# Tested on: Fibroblast
# Assay: Multiplex assay against human fibroblast
# Assay type: toxicity, cell-based
# In short: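 Values for tubulin, mitochondrial-mass and membrane-permeability phenotypes are per cents of cells with healthy nuclei. These cells were identified by CellPathfinder machine-learning gating of live cells that had been stained at seeding with Hoechst33342, BioTracker Green Microtubule Cytoskeleton Dye, MitoTracker Red and Annexin V Alexa Fluor 680 and imaged on a CQ1 microscope at 37°C and 5% CO2 after compound addition. The gating first set Hoechst high-intensity objects apart from normal cells, then split normal cells into healthy, pyknosed or fragmented nuclei, and pyknosed cells into mitotic or apoptotic.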
# [1] = 12 h, 1 µM, compound concentration 1 uM, replicate 1
# [2] = 12 h, 1 µM, compound concentration 1 uM, replicate 2
# [3] = 12 h, 10 µM, compound concentration 10 uM, replicate 1
# [4] = 12 h, 10 µM, compound concentration 10 uM, replicate 2
# [5] = 24 h, 1 µM, compound concentration 1 uM, replicate 1
# [6] = 24 h, 1 µM, compound concentration 1 uM, replicate 2
# [7] = 24 h, 10 µM, compound concentration 10 uM, replicate 1
# [8] = 24 h, 10 µM, compound concentration 10 uM, replicate 2
# [9] = 48 h, 1 µM, compound concentration 1 uM, replicate 1
# [10] = 48 h, 1 µM, compound concentration 1 uM, replicate 2
# [11] = 48 h, 10 µM, compound concentration 10 uM, replicate 1
# [12] = 48 h, 10 µM, compound concentration 10 uM, replicate 2
smiles,measurement,setting,value
CN[C@@H](C)C(=O)N[C@H](C(=O)N1CCC[C@H]1C(=O)Nc1snnc1-c1ccccc1)C1CCCCC1 [GDC-0152],Population Apoptotic (%),[1],70%
same,Population Fragmented Nuclei (%),[1],14%
same,Population Healthy Nuclei (%),[1],68%
same,Population Hoechst High Intensity Objects (%),[1],4%
same,Population Membrane Permeable-Phenotype (%),[1],1%
same,Population Mitochondria Different-Phenotype (%),[1],6%
same,Population Mitotic Cells (%),[1],30%
same,Population Normal (%),[1],95%
same,Population Pyknosed Nuclei (%),[1],16%
same,Population Tubulin-Different-Phenotype (%),[1],38%
same,Total Cell Count,[1],127
same,Population Apoptotic (%),[2],33%
same,Population Fragmented Nuclei (%),[2],16%
same,Population Healthy Nuclei (%),[2],56%
same,Population Hoechst High Intensity Objects (%),[2],6%
same,Population Membrane Permeable-Phenotype (%),[2],6%
same,Population Mitochondria Different-Phenotype (%),[2],9%
same,Population Mitotic Cells (%),[2],66%
same,Population Normal (%),[2],93%
same,Population Pyknosed Nuclei (%),[2],26%
same,Population Tubulin-Different-Phenotype (%),[2],62%
same,Total Cell Count,[2],121
same,Population Apoptotic (%),[3],38%
same,Population Fragmented Nuclei (%),[3],17%
same,Population Healthy Nuclei (%),[3],59%
same,Population Hoechst High Intensity Objects (%),[3],6%
same,Population Membrane Permeable-Phenotype (%),[3],0%
same,Population Mitochondria Different-Phenotype (%),[3],13%
same,Population Mitotic Cells (%),[3],61%
same,Population Normal (%),[3],93%
same,Population Pyknosed Nuclei (%),[3],22%
same,Population Tubulin-Different-Phenotype (%),[3],80%
same,Total Cell Count,[3],144
same,Population Apoptotic (%),[4],24%
same,Population Fragmented Nuclei (%),[4],26%
same,Population Healthy Nuclei (%),[4],34%
same,Population Hoechst High Intensity Objects (%),[4],10%
same,Population Mitochondria Different-Phenotype (%),[4],10%
same,Population Mitotic Cells (%),[4],75%
same,Population Normal (%),[4],90%
same,Population Pyknosed Nuclei (%),[4],39%
same,Population Tubulin-Different-Phenotype (%),[4],65%
same,Total Cell Count,[4],150
same,Population Apoptotic (%),[5],60%
same,Population Fragmented Nuclei (%),[5],20%
same,Population Healthy Nuclei (%),[5],63%
same,Population Hoechst High Intensity Objects (%),[5],2%
same,Population Membrane Permeable-Phenotype (%),[5],1%
same,Population Mitochondria Different-Phenotype (%),[5],1%
same,Population Mitotic Cells (%),[5],40%
same,Population Normal (%),[5],97%
same,Population Pyknosed Nuclei (%),[5],16%
same,Population Tubulin-Different-Phenotype (%),[5],30%
same,Total Cell Count,[5],123
same,Population Apoptotic (%),[6],37%
same,Population Fragmented Nuclei (%),[6],22%
same,Population Healthy Nuclei (%),[6],55%
same,Population Hoechst High Intensity Objects (%),[6],9%
same,Population Membrane Permeable-Phenotype (%),[6],2%
same,Population Mitochondria Different-Phenotype (%),[6],11%
same,Population Mitotic Cells (%),[6],62%
same,Population Normal (%),[6],90%
same,Population Pyknosed Nuclei (%),[6],22%
same,Population Tubulin-Different-Phenotype (%),[6],61%
same,Total Cell Count,[6],133
same,Population Apoptotic (%),[7],67%
same,Population Fragmented Nuclei (%),[7],14%
same,Population Healthy Nuclei (%),[7],58%
same,Population Hoechst High Intensity Objects (%),[7],5%
same,Population Membrane Permeable-Phenotype (%),[7],0%
same,Population Mitochondria Different-Phenotype (%),[7],21%
same,Population Mitotic Cells (%),[7],32%
same,Population Normal (%),[7],94%
same,Population Pyknosed Nuclei (%),[7],26%
same,Population Tubulin-Different-Phenotype (%),[7],83%
same,Total Cell Count,[7],135
same,Population Apoptotic (%),[8],41%
same,Population Fragmented Nuclei (%),[8],33%
same,Population Healthy Nuclei (%),[8],34%
same,Population Hoechst High Intensity Objects (%),[8],8%
same,Population Membrane Permeable-Phenotype (%),[8],16%
same,Population Mitochondria Different-Phenotype (%),[8],22%
same,Population Mitotic Cells (%),[8],58%
same,Population Normal (%),[8],91%
same,Population Pyknosed Nuclei (%),[8],31%
same,Population Tubulin-Different-Phenotype (%),[8],68%
same,Total Cell Count,[8],157
same,Population Apoptotic (%),[9],47%
same,Population Fragmented Nuclei (%),[9],23%
same,Population Healthy Nuclei (%),[9],60%
same,Population Hoechst High Intensity Objects (%),[9],1%
same,Population Membrane Permeable-Phenotype (%),[9],0%
same,Population Mitochondria Different-Phenotype (%),[9],1%
same,Population Mitotic Cells (%),[9],52%
same,Population Normal (%),[9],98%
same,Population Pyknosed Nuclei (%),[9],16%
same,Population Tubulin-Different-Phenotype (%),[9],48%
same,Total Cell Count,[9],132
same,Population Apoptotic (%),[10],57%
same,Population Fragmented Nuclei (%),[10],38%
same,Population Healthy Nuclei (%),[10],44%
same,Population Hoechst High Intensity Objects (%),[10],5%
same,Population Membrane Permeable-Phenotype (%),[10],2%
same,Population Mitochondria Different-Phenotype (%),[10],14%
same,Population Mitotic Cells (%),[10],42%
same,Population Normal (%),[10],94%
same,Population Pyknosed Nuclei (%),[10],17%
same,Population Tubulin-Different-Phenotype (%),[10],67%
same,Total Cell Count,[10],159
same,Population Apoptotic (%),[11],76%
same,Population Fragmented Nuclei (%),[11],23%
same,Population Healthy Nuclei (%),[11],45%
same,Population Hoechst High Intensity Objects (%),[11],6%
same,Population Membrane Permeable-Phenotype (%),[11],0%
same,Population Mitochondria Different-Phenotype (%),[11],22%
same,Population Mitotic Cells (%),[11],23%
same,Population Normal (%),[11],93%
same,Population Pyknosed Nuclei (%),[11],31%
same,Population Tubulin-Different-Phenotype (%),[11],81%
same,Total Cell Count,[11],145
same,Population Apoptotic (%),[12],44%
same,Population Fragmented Nuclei (%),[12],39%
same,Population Healthy Nuclei (%),[12],42%
same,Population Membrane Permeable-Phenotype (%),[12],19%
same,Population Mitochondria Different-Phenotype (%),[12],17%
same,Population Mitotic Cells (%),[12],55%
same,Population Pyknosed Nuclei (%),[12],18%
same,Population Tubulin-Different-Phenotype (%),[12],88%
same,Total Cell Count,[12],159
